M1 ag = activates the M1 muscarinic receptor; CHO-M1 cells, Fluo-4 calcium fluorescence, agonist mode; hits give high values; B-score at 10 µM; hit rate 3% among 64,000; AID 626;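 active means fluorescence rise, raw or as B-score row- and column-corrected plate score, outside the 99.7% band of its plate's samples, either direction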
M1 antag = blocks the rat M1 muscarinic receptor response to acetylcholine. P08482. CHO-M1 cells, Fluo-4 calcium, ACh EC80 antagonist mode; hits give low values. B-score at 10 µM. hit rate 3.4% among 64,000. AID 628;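 active means calcium fluorescence response, raw or row-and-column corrected B-score, differing from the plate sample mean either way at a set confidence level, mostly lower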
D1 allo mod = allosteric modulators of human D1 dopamine receptor | HEK293 D1, CRE-luciferase, dopamine EC30 potentiation; actives deviate in either direction | B-score at 10 µM | hit rate 5.9% among 58,000 | P21728;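 active means luminescence count or its row- and column-corrected plate score outside the 99.7% band of the plate's sample wells, on either side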
TNAP act DEA = activators of human TNAP at intermediate phosphate acceptor; 64,000 tested, under 10 active; purified TNAP, CDP-star luminescence, 100 mM DEA, 30 min; hits give high values; scale: 0 levamisole-inhibited, 1 vehicle-only enzyme; activation factor at 20 µM; AID 813;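 active means activation factor of at least 2 at 20 µM, relative to controls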
S1P3 ag = S1P3 (human) receptor agonism. S1P3 NFAT-BLA reporter cells, FRET ratio; relative to 1 µM S1P, basal subtracted. activation, % at 4.5 µM. hit rate 0.1% among 60,000;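 active means activation above the screen-wide mean plus 3 SD, cut at about 4.5% in these data, passing the limit was not always enough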
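Assay system: stable CHO line with human S1P3, Gα16, NFAT-BLA reporter; Detection: FRET β-lactamase substrate fluorescence, excitation 405 nm, 460/535 nm emission ratio, background-subtracted; Read-out: percent activation versus median 1 µM S1P response, basal-subtracted, per plate; Incubation: cells plated overnight, compound 4 h 37 °C, substrate 2 h RT.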
S1P1 ag-PAM = agonists and agonism potentiators of human S1P1 receptor. AID 449. S1P1 CRE-bla cells, forskolin, beta-lactamase FRET, potentiator mode; S1P1 agonist co-added at EC20, 2 nM; 100% = saturating reference agonist, 0% = basal. activation, % at 9.5 µM. hit rate 0.57% among 56,000;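 active means activation above a cutoff set at the mean activation of all tested compounds plus 3 SD, cut at about 54% in these data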;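 further: forskolin at 4 µM as EC80 and the EC20 agonist is SEW2871; 100% = SEW2871 at its EC100 plus forskolin at EC80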
Target sequence (P21453 whole entry, looked up): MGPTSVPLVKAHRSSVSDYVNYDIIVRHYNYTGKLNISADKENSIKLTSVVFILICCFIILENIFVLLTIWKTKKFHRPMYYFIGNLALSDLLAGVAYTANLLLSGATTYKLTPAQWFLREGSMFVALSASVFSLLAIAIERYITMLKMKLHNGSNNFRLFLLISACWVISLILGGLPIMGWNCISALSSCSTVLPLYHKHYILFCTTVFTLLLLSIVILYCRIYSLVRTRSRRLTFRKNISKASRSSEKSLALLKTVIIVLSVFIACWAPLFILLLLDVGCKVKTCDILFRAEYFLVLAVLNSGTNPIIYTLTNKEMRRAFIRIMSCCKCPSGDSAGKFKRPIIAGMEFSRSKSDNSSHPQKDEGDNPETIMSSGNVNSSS
The depositor's hits bear a star. Rows were chosen to be rich in hits. Some 11% of all compounds tested hit in one or more screens of this group.

CC1Cc2ccccc2N1c1ncnc2nc[nH]c12 (stereo not given) was read as M1 ag 0.364, M1 antag 0.245, D1 allo mod 1.46, TNAP act DEA 1.2, S1P3 ag -0.5 and S1P1 ag-PAM 93.3*.
For COc1ccc(C2=C(O)C(C)N(c3ccccc3)C2=N)cc1OC (stereo not given) the results were M1 ag -0.319, M1 antag -0.59, D1 allo mod -3.54*, TNAP act DEA 0.9, S1P3 ag 0.5 and S1P1 ag-PAM 13.7.
For COCCCNC(=O)c1ccc(CS(=O)(=O)c2ccc(OC)cc2)o1 the results were M1 ag 0.275, M1 antag -0.191, D1 allo mod 0.144, TNAP act DEA 0.8, S1P3 ag -1.1 and S1P1 ag-PAM -9.3.
`O=C(CN1CCC(n2nnc3cc(F)ccc32)CC1)N1CCc2ccccc2C1` gave M1 ag -0.149, M1 antag -0.218, TNAP act DEA 0.8, S1P3 ag 0.5 and S1P1 ag-PAM 1.3.
For COc1cccc(-c2cc(C(=O)Nc3ccccc3SC)no2)c1 the results were M1 ag 1, M1 antag 0.525, D1 allo mod -0.47, TNAP act DEA 1, S1P3 ag -0.8 and S1P1 ag-PAM 88.7*.
Screening CC(C)Nc1ncnc2c1cnn2-c1ccccc1 returned M1 ag -0.731, M1 antag 0.387, D1 allo mod -4.42*, TNAP act DEA 0.9, S1P3 ag 0.9 and S1P1 ag-PAM -1.8.
`Cc1ccc(Cl)cc1NC(=O)Cn1cc2c(n1)CCCC2` gave M1 ag 0.34, M1 antag 0.4, D1 allo mod 1.24, TNAP act DEA 0.9, S1P3 ag -1.0 and S1P1 ag-PAM 0.6.
Cc1ccc(S(=O)(=O)N2CCCN(S(=O)(=O)c3ccc(C(F)(F)F)cc3)CC2)cc1 was read as M1 ag 0.238, M1 antag 0.0558, D1 allo mod -1.01, TNAP act DEA 0.9, S1P3 ag -2.2 and S1P1 ag-PAM 8.0.
For COc1ccccc1NC(=O)N1CCN(c2cccc(C(F)(F)F)c2)CC1 the results were M1 ag -0.973, M1 antag -0.425, D1 allo mod -0.318, TNAP act DEA 0.8, S1P3 ag 1.1 and S1P1 ag-PAM 19.9.
Screening CCOC(=O)c1c(N)sc(C(=O)N(C)C)c1C returned M1 ag 0.0779, M1 antag 0.523, D1 allo mod 0.962, TNAP act DEA 1, S1P3 ag -0.3 and S1P1 ag-PAM -9.5.
For CC1(C)N=C(/C=N/O)CN1O the results were M1 ag -2.55, M1 antag -0.0418, D1 allo mod -0.337, TNAP act DEA 0.9, S1P3 ag -0.6 and S1P1 ag-PAM -11.5.
Screening CCCCS(=O)(=O)/C=C\C=C/S(=O)(=O)CCCC returned M1 ag 0.264, M1 antag 0.46, D1 allo mod -2.4* and TNAP act DEA 1.
O=S(=O)(Nc1ccc2c(c1)OCCO2)c1ccc2oc3ccccc3c2c1 was read as M1 ag 0.293, M1 antag -0.0117, D1 allo mod -1.11, TNAP act DEA 0.9, S1P3 ag 0.4 and S1P1 ag-PAM 71.6*.
For CC1CCc2nc(NC(=O)CSc3nc4ccccc4o3)sc2C1 (stereo not given) the results were M1 ag -0.0425, M1 antag 1.11, D1 allo mod -1.8, TNAP act DEA 0.9, S1P3 ag -0.3 and S1P1 ag-PAM 75.9*.
Screening C=C(C)Cn1c(Sc2nc3ccccc3[nH]2)nc2c1c(=O)[nH]c(=O)n2C returned M1 ag 0.0109, M1 antag 0.407, D1 allo mod 1.29, TNAP act DEA 1, S1P3 ag 0.4 and S1P1 ag-PAM -5.5.
For O=c1oc2c3c4c(cc2cc1-c1nc2ccccc2[nH]1)CCCN4CCC3 the results were M1 ag 338*, M1 antag -15.3*, D1 allo mod -2.74*, TNAP act DEA 1.1, S1P3 ag -0.6 and S1P1 ag-PAM 2.8.
CC(C)(C)c1ccc(C(=O)C=[N+]=[N-])cc1 was read as M1 ag -0.962, M1 antag 0.546, D1 allo mod 0.519, TNAP act DEA 0.9, S1P3 ag -2.3 and S1P1 ag-PAM 8.0.

Source: PubChem BioAssay
